Reference: ChEMBL document CHEMBL5705891, “Small-molecule kinase inhibitors provide insight into Mps1 cell cycle function” (Nat Chem Biol, 2010)
Activity calls are given as the source filed them. The rule behind the calls is not given here.

Legend:
[1] = target: ALK tyrosine kinase receptor (Homo sapiens, UniProt Q9UM73); assay: Inhibition of ALK (unknown origin) assessed as residual enzyme activity at 10 uM by Ambit kinase binding assay relative to control
[2] = test system: U2OS; assay: Induction of premature entry into anaphase in thymidine-treated human U2OS cells expressing H2B-GFP and Plk4 overexpression assessed as fragmentary divisions into multiple daughter cells measured for 30 mins by time lapse imaging analysis relative to control; assay type: functional, cell-based
Summary of the method: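 Doxycycline-inducible Plk4 U2OS cells expressing H2B-GFP were blocked with thymidine for 18 hrs and released into doxycycline (2 μg·ml⁻¹) for 10 hrs. A second 18-hr thymidine block followed, then release for 6 hrs before 5 μM inhibitor, with or without Plk4 induction. Cells were imaged by time-lapse at 37°C, 5% CO₂, timed from NEBD, and bipolar versus multipolar anaphases were scored. Values are mean ± SD of 3 independent experiments.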

[3] = test system: HeLa S3; assay: Reversal of nocodazole-induced mitotic arrest in human HeLa S3 cells expressing histone H2B-GFP assessed as nuclear envelope reassembly at 10 uM measured for 20 to 60 mins by immunofluorescence analysis; assay type: functional, cell-based; settings: time 20-60 min
[4] = target: Insulin receptor (Homo sapiens, UniProt P06213); assay: Binding affinity to INSR (unknown origin) assessed as dissociation constant by Ambit kinase binding assay
[5] = target: Insulin receptor-related protein (Homo sapiens, UniProt P14616); assay: Binding affinity to INSRR (unknown origin) assessed as dissociation constant by Ambit kinase binding assay
[6] = test system: U2OS; assay: Induction of aneuploidy in UTRM10 cells (unknown origin) expressing LAP-tagged Mps1 M602Q mutant at 5 uM treated for 48 hrs by FACS analysis; assay type: functional, cell-based
Summary of the method: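 UTRM10 cells expressing RNAi-resistant LAP-Mps1 WT or M602Q were treated with compound or DMSO for 48 h, then DNA content was analysed by FACS.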

[7] = test system: UTRM10; assay: Effect on centrosome overduplication in hydroxyurea-treated UTRM10 cells (unknown origin) at 10 to 25 uM incubated for 48 hrs by centrin staining based analysis; settings: dose 10-25 µM
[8] = target: MAP/microtubule affinity-regulating kinase 4 (Homo sapiens) (UniProt Q96L34); assay: Inhibition of MARK4 (unknown origin) assessed as residual enzyme activity at 10 uM by Ambit kinase binding assay relative to control
[9] = test system: U2OS; assay: Inhibition of anaphase delay in thymidine-treated human U2OS cells expressing H2B-GFP and Plk4 overexpression measured for 30 mins by time lapse imaging analysis; assay type: functional, cell-based
Summary of the method: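 U2OS H2B-GFP cells carrying doxycycline-inducible Plk4. Thymidine 18 h, release into doxycycline (2 μg·ml⁻¹) 10 h, second thymidine 18 h, release 6 h, then 5 μM inhibitor. Time-lapse imaging at 37°C, 5% CO₂ recorded time after NEBD to anaphase. Mean ± SD of 3 independent experiments; Student's t test.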

[10] = test system: HCT-116; assay: Induction of accumulation of human HCT-116 cells with <2N DNA content at 10 uM incubated for 4 days by FACS analysis; assay type: functional, cell-based; settings: time 4.0 day
Summary of the method: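 HCT116 cells were treated with 10 μM compound or DMSO vehicle for the indicated times up to 96 h, then DNA content was profiled by flow cytometry.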

[11] = test system: TERT-RPE1; assay: Antiproliferative activity against hTERT-RPE1 cells assessed as loss of clonal survival upto 25 uM incubated for 10 days by crystal violet staining based assay; assay type: toxicity, cell-based; settings: human, tert-rpe1, 240 h, time 10 day
Summary of the method: (§1)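 Colony outgrowth: cells plated at 200 cells per 60-mm dish, exposed to compound or DMSO vehicle and stained with crystal violet after 10 days. HCT116 grown in McCoy's 5A; A549 and HeLa in DMEM; hTERT-RPE1 in DMEM/F-12. All media had 10% FBS and penicillin/streptomycin, 37°C, 5% CO2. Quantified from 3 independent experiments, mean + SD, Student's t test.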

[12] = target: Activated CDC42 kinase 1 (Homo sapiens, UniProt Q07912); assay: Binding affinity to TNK2 (unknown origin) assessed as dissociation constant by Ambit kinase binding assay
[13] = target: Dual specificity protein kinase CLK1 (Homo sapiens, UniProt P49759); assay: Inhibition of CLK1 (unknown origin) assessed as residual enzyme activity at 10 uM by Ambit kinase binding assay relative to control
[14] = test system: Proto-oncogene tyrosine-protein kinase receptor Ret (Homo sapiens), P07949 [V804M]; assay: Inhibition of RET V804M mutant (unknown origin) assessed as residual enzyme activity at 10 uM by Ambit kinase binding assay relative to control
[15] = test system: HCT-116; assay: Cytotoxicity against human HCT-116 cells assessed as loss of cell viability at 5 to 10 uM incubated for 10 days by crystal violet staining based assay; assay type: functional; settings: dose 5-10 µM, time 10.0 day; summary of the method: as §1
[16] = test system: MCF-10A; assay: Antiproliferative activity against human MCF-10A cells assessed as loss of clonal survival upto 25 uM incubated for 10 days by crystal violet staining based assay; assay type: toxicity, cell-based; settings: 240 h, time 10 day
[17] = target: Mitogen-activated protein kinase 1 (Homo sapiens, UniProt P28482); assay: Inhibition of ERK2 (unknown origin) assessed as residual enzyme activity at 10 uM by Ambit kinase binding assay relative to control
[18] = target: Calcium/calmodulin-dependent protein kinase kinase 2 (Homo sapiens) (UniProt Q96RR4); assay: Inhibition of CAMKK2 (unknown origin) assessed as residual enzyme activity at 10 uM by Ambit kinase binding assay relative to control
[19] = target: Mitogen-activated protein kinase 12 (Homo sapiens) (UniProt P53778); assay: Inhibition of p38-gamma (unknown origin) assessed as residual enzyme activity at 10 uM by Ambit kinase binding assay relative to control
[20] = target: Dual specificity mitogen-activated protein kinase kinase 3 (Homo sapiens) (UniProt P46734); assay: Inhibition of MEK3 (unknown origin) assessed as residual enzyme activity at 10 uM by Ambit kinase binding assay relative to control
[21] = target: TRAF2 and NCK-interacting protein kinase (Homo sapiens) (UniProt Q9UKE5); assay: Inhibition of TNIK (unknown origin) assessed as residual enzyme activity at 10 uM by Ambit kinase binding assay relative to control
[22] = target: Serine/threonine-protein kinase 26 (Homo sapiens) (UniProt Q9P289); assay: Inhibition of MST4 (unknown origin) assessed as residual enzyme activity at 10 uM by Ambit kinase binding assay relative to control
[23] = target: Bone morphogenetic protein receptor type-2 (Homo sapiens) (UniProt Q13873); assay: Inhibition of BMPR2 (unknown origin) assessed as residual enzyme activity at 10 uM by Ambit kinase binding assay relative to control
[24] = target: Bone morphogenetic protein receptor type-1B (Homo sapiens) (UniProt O00238); assay: Inhibition of BMPR1B (unknown origin) assessed as residual enzyme activity at 10 uM by Ambit kinase binding assay relative to control
[25] = target: Serine/threonine-protein kinase Nek2 (Homo sapiens) (UniProt P51955); assay: Inhibition of NEK2 (unknown origin) assessed as residual enzyme activity at 10 uM by Ambit kinase binding assay relative to control

Dual specificity mitogen-activated protein kinase kinase 3 (Homo sapiens), sequence (P46734 whole entry): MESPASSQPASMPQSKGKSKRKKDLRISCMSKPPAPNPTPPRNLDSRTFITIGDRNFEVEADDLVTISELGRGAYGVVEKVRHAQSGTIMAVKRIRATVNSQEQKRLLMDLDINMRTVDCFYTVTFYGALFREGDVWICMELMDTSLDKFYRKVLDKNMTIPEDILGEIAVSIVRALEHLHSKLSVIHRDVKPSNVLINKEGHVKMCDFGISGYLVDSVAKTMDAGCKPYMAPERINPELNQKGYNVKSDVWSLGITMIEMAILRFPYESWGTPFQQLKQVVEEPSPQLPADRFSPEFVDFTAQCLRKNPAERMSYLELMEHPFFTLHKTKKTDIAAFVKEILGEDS
ALK tyrosine kinase receptor, sequence (Q9UM73 19-1620 limits assumed): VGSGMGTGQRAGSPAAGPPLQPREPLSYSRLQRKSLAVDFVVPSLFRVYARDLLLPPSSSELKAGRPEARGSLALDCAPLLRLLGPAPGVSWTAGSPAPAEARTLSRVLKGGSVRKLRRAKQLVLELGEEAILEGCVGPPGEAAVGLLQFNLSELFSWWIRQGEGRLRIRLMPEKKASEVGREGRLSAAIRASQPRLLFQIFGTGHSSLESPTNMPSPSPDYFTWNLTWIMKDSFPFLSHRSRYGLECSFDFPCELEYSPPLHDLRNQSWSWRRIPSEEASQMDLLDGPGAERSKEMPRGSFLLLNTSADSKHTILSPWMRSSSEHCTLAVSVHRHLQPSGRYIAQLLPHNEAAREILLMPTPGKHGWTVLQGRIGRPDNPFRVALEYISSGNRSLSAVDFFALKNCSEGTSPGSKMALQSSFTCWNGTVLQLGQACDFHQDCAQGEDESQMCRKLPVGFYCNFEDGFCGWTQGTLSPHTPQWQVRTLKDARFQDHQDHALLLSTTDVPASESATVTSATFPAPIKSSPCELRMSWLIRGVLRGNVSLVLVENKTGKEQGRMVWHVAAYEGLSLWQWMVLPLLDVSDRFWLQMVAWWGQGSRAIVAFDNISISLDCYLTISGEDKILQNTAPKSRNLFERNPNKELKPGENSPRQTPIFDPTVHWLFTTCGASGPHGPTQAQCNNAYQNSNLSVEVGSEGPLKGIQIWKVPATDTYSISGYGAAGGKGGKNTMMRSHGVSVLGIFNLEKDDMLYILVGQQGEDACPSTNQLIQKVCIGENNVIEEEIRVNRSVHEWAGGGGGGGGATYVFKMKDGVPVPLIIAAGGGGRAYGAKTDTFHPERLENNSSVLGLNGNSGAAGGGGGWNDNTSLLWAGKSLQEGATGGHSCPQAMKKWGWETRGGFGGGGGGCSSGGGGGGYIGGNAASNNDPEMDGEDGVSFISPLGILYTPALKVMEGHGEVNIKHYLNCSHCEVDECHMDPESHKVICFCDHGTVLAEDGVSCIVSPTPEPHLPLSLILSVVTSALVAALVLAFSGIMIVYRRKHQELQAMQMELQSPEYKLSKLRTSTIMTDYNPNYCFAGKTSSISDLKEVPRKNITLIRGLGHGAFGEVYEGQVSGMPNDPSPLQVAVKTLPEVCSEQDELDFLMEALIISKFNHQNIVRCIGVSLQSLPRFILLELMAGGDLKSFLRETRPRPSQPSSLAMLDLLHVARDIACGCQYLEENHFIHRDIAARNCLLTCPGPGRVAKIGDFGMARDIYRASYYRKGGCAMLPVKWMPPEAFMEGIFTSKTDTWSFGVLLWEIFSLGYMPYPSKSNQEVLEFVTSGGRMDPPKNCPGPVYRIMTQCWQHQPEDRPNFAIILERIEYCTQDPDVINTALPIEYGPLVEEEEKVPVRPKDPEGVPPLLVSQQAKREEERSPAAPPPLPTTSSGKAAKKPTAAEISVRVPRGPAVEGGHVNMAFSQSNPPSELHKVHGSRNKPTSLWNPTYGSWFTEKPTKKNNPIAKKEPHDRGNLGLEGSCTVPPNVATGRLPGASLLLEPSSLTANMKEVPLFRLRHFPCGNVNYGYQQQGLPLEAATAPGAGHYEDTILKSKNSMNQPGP
Insulin receptor-related protein, sequence (P14616 27-742 limits assumed): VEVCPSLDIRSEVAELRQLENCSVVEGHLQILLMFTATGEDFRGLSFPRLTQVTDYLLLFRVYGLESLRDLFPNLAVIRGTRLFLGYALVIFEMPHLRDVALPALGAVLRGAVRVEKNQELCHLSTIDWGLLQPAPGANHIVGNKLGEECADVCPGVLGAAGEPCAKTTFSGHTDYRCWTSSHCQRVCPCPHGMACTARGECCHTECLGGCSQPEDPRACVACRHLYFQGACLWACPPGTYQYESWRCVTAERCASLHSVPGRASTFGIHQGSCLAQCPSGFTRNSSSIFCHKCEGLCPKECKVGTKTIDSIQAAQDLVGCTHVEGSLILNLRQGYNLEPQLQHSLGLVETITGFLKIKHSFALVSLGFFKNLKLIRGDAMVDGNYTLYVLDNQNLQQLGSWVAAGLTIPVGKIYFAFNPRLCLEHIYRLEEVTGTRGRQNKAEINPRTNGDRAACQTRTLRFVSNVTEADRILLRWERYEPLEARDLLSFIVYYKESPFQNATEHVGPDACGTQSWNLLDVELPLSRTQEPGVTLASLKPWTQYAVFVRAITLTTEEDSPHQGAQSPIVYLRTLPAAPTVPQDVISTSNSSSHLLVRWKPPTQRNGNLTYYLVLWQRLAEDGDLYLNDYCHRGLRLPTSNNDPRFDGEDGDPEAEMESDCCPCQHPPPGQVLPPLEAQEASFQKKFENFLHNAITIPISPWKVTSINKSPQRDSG
Insulin receptor-related protein, sequence (P14616 747-1297 limits assumed): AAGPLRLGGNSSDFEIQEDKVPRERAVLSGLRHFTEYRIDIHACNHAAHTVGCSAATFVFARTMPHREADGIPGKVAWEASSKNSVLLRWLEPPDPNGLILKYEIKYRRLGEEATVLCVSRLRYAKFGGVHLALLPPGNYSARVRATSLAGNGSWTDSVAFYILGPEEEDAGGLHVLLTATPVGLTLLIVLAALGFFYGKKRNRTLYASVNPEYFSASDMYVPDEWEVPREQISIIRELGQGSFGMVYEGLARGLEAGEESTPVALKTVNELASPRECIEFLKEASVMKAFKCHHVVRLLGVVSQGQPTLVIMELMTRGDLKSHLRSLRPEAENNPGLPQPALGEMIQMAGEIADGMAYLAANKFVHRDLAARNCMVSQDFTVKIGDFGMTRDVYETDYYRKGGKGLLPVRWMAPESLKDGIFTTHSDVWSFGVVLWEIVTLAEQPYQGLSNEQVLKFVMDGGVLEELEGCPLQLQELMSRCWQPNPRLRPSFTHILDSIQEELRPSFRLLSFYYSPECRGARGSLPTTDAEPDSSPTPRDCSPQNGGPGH
Bone morphogenetic protein receptor type-1B (Homo sapiens), sequence (O00238 whole entry): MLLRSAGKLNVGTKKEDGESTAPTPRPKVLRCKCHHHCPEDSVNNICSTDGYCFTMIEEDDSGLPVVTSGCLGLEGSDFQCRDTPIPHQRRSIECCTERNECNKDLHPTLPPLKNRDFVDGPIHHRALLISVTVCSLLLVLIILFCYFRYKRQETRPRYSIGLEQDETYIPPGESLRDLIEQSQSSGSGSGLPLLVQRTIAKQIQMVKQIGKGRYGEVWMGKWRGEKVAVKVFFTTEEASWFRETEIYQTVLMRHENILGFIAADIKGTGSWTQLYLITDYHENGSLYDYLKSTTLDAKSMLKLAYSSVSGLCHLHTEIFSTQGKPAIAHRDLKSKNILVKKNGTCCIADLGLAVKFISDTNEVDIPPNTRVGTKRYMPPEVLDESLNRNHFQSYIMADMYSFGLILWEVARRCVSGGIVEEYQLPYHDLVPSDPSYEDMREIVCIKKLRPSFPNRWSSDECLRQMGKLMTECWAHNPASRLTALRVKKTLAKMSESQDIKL
MAP/microtubule affinity-regulating kinase 4 (Homo sapiens), sequence (Q96L34 whole entry): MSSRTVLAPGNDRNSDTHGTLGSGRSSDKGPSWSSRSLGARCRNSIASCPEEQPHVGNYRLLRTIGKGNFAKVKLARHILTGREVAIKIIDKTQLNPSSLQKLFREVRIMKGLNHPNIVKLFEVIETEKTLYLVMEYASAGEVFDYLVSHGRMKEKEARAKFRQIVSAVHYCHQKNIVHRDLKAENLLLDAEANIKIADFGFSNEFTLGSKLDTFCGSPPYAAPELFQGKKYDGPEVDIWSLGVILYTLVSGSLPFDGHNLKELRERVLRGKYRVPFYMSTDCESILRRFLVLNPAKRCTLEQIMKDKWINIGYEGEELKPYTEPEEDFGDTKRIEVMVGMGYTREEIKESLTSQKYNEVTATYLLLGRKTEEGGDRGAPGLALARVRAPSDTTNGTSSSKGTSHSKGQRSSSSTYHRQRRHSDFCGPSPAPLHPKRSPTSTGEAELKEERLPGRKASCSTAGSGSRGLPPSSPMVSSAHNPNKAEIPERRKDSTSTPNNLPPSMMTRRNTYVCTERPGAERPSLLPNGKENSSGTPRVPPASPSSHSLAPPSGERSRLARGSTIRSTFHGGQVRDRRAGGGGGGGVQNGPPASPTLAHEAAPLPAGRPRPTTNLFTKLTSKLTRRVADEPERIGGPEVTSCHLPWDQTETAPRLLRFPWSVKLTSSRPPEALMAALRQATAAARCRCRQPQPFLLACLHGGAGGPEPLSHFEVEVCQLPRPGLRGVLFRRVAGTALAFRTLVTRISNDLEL
Calcium/calmodulin-dependent protein kinase kinase 2 (Homo sapiens), sequence (Q96RR4 2-588 limits assumed): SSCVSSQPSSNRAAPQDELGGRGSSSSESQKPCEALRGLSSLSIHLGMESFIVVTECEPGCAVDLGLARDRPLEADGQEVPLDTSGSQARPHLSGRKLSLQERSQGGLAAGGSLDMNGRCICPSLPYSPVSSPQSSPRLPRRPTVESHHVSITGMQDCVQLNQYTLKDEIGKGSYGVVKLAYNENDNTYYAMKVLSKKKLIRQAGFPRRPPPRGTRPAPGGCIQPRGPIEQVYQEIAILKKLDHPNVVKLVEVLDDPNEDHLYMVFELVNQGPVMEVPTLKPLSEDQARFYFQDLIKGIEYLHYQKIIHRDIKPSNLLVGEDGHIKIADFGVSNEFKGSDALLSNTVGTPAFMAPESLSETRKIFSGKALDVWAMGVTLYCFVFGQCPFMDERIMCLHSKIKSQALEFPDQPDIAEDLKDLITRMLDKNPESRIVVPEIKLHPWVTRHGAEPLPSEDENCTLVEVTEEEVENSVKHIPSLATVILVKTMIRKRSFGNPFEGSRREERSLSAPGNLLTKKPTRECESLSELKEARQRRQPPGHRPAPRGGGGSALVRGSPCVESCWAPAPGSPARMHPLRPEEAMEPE

**Q.** How did the Activity [1] turn out when COc1cc(N2CCC(O)CC2)ccc1Nc1cc(Nc2ccccc2S(=O)(=O)C(C)C)c2cc[nH]c2n1 was run?
**A.** 8.9%

**Q.** And the Activity [2]?
**A.** Active

**Q.** What about the Activity [3] of the same compound?
**A.** Active

**Q.** What about the Kd [4] of the same compound?
**A.** 470 nM

**Q.** What about the Kd [5] of the same compound?
**A.** 1200 nM

**Q.** What about the Activity [6] of the same compound?
**A.** Active

**Q.** What about the Activity [7] of the same compound?
**A.** inactive

**Q.** What about the Activity [8] of the same compound?
**A.** 1.2%

**Q.** What about the inhibition [9] of the same compound?
**A.** Active

**Q.** And the Activity [10]?
**A.** Active

**Q.** And the Activity [11]?
**A.** Toxic

**Q.** What about the Kd [12] of the same compound?
**A.** 3100 nM

**Q.** What about the Activity [13] of the same compound?
**A.** 17%

**Q.** And the Activity [14]?
**A.** 0.5%

**Q.** What about the Activity [15] of the same compound?
**A.** Active

**Q.** And the Activity [16]?
**A.** Toxic

**Q.** What about the Activity [17] of the same compound?
**A.** 6%

**Q.** How did the Activity [18] turn out when O=C1c2ccccc2-c2n[nH]c3cccc1c23 was run?
**A.** 26%

**Q.** And the Activity [19]?
**A.** 21%

**Q.** And the Activity [20]?
**A.** 6%

**Q.** And the Activity [21]?
**A.** 18%

**Q.** And the Activity [22]?
**A.** 2.4%

**Q.** And the Activity [23]?
**A.** 15%

**Q.** What about the Activity [24] of the same compound?
**A.** 5%

**Q.** And the Activity [25]?
**A.** 27%
